Laboratory results reported in PMC2910123 (Journal of inorganic biochemistry, 2010).

What was measured:
[1] = test system: poly (dG-dC).poly (dG-dC); conditions: cited from earlier work
[2] = test system: poly (dA-dT).poly (dA-dT); conditions: cited from earlier work
CT DNA [3] = assay: Spectrophotometric; type: binding, calf; conditions: 25°C, 5mM Tris/HCl, 50 mM NaClO4 buffer, pH=7.39; average of values calculated at 330 and 343 nm
CT DNA [4] = assay: Fluorimetric; type: binding, calf; conditions: 25°C, 5mM Tris/HCl, 50 mM NaClO4 buffer, pH=7.39; values calculated at 380 nm
CT DNA [5] = assay: Thermal denaturation of CT DNA; type: binding, calf; conditions: 0.5 equivalents of drug, 1h at 25°C, 5 mM Tris/HCl buffer; for ΔTm /1h incubation/25mM NaClO4: pH=7.39, 25mM NaClO4; for ΔTm /1h incubation/50m M NaClO4: pH=7.39, 50 mM NaClO4
SUP-T1 lymphoma cells = assay: Cytotoxicity assay by flow cytometry; type: cell-based, human
[6] = test system: Jurkat human T lymphocyte leukemia cells; assay: Cytotoxicity assay by flow cytometry; type: cell-based
pBR322 plasmid DNA = assay: Electrophoresis Mobility Shift Assay; type: binding; conditions: pBR322, 20 h at 37°C, molar ratios 0.25 to 1.0 (cisplatin 0.5 eq.)
CT DNA [7] = assay: Circular dichroism spectroscopy of CT DNA; type: binding, calf; conditions: incubated at 37°C with increasing drug/DNA ratios
[8] = test system: several cancer cell lines; conditions: cited from earlier work
Jurkat cells = assay: Apoptosis assay by two-color flow cytometry; type: cell-based, human; conditions: 100 µM, 16 h
Method in brief: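 Jurkat cells were plated at 100,000 cells/well in RPMI 1640 with antibiotics and 10% heat-inactivated newborn calf serum, then exposed to 100 µM test compound (in 0.9% NaCl or DMSO) for 16 h. Cells were pelleted cold, washed in cold medium then PBS, and stained with Annexin V-FITC plus PI in HEPES binding buffer (pH 7.4, 140 mM NaCl, 2.55 mM CaCl2). Compensation used unstained, single- and double-stained cells.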

[9] = test system: dedifferentiated liposarcoma cell line LS141; conditions: cited from earlier work
[10] = test system: HCT-116 colon cancer cell lines; conditions: cited from earlier work

| Molecule | Kb1, Absorption Titration (CT DNA [3]) | Kb2, Absorption Titration (CT DNA [3]) | Kb1, Emission Titration (CT DNA [4]) | Kb2, Emission Titration (CT DNA [4]) | ΔTm /1h incubation/25mM NaClO4 (CT DNA [5]) | ΔTm /1h incubation/50m M NaClO4 (CT DNA [5]) | effect on electrophoretic mobility of CCC and OC forms (pBR322 plasmid DNA) | further results |
| --- | --- | --- | --- | --- | --- | --- | --- | --- |
| CCN(CC)CCCC(C)Nc1ccnc2cc(Cl)ccc12.O=P(O)(O)O.O=P(O)(O)O (single isomer, unassigned; (-)) [(−)-CQDP] | – | – | – | – | – | – | – | binding affinity ratio of (−) to (+) enantiomer [1]: 1.29; binding affinity ratio of (−) to (+) enantiomer [2]: 1.28 |
| CCN(CC)CCCC(C)Nc1ccnc2cc(Cl)ccc12 (stereo not shown) [CQDP, chloroquine diphosphate] | 1.07 ± 0.05 x 10^7 M^−1 | 1.23 ± 0.68 x 10^5 M^−1 | 2.63e+07 M⁻¹ | 438000 M⁻¹ | +4.9 °C | +3.0 °C | does not cause any significant effect | CC50 (SUP-T1 lymphoma cells; Homo sapiens, SUP-T1, 20 h): 130 µM; CC50 ([6]; Homo sapiens, 20 h): 95 µM; changes in CD spectrum of CT DNA (CT DNA [7]): two new sizable CD bands at 330 and 340 nm |
| N.N.[Cl][Pt][Cl] [cisplatin] | – | – | – | – | – | – | decrease in mobility of the CCC form and an increase in mobility of the OC form | – |
| Ru(KTZ)2Cl2 | – | – | – | – | – | – | – | IC50 [8]: ~25 µM |
| [Ru(η^6-p-cymene)(η^6-CQDP)][BF4]2 [Complex 5] | 2.10 ± 0.68 x 10^7 M^−1 | 3.15 ± 0.12 x 10^5 M^−1 | 1.2e+06 M⁻¹ | 354000 M⁻¹ | +5.1 °C | +2.8 °C | – | CC50 (SUP-T1 lymphoma cells; SUP-T1, 20 h of incubation, PI and flow cytometry, average of triplicates): 70 µM; CC50 ([6]; 20 h of incubation, PI and flow cytometry, average of triplicates): 77 µM; mechanism of cell death (apoptosis/necrosis) (Jurkat cells): mainly induce apoptosis; antitumor activity (in words) [9]: active; antitumor activity (in words) [10]: active |
